In ChEMBL document CHEMBL3286372, “Design, synthesis and structure-activity relationship of novel semi-synthetic flavonoids as antiproliferative agents” (2014):

What was measured:
[1] = target: Glycogen synthase kinase-3 beta (Homo sapiens) (UniProt P49841); assay: Inhibition of GSK-3beta (unknown origin) at 20 uM after 30 mins by scintillation counting analysis relative to control
How it was run: (§1)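 Recombinant kinases, cloned, expressed and purified in-house. Radiometric ³³P-ATP assay with kinase at ~10-50 nM final and 1-5 µg peptide or protein substrate. Compound at 20 µM final, in duplicate. Reaction started by adding ATP, run 30 min at ambient temperature, then spotted on P81 phosphocellulose. Plates washed in 1% phosphoric acid and counted by scintillation. No-substrate blank subtracted. Result is mean % activity change versus DMSO control.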

[2] = test system: CAKI-1; assay: Growth inhibition of human CAKI-1 cells after 48 hrs by coulter counting analysis; assay type: functional; conditions: CAKI-1, 48 h
How it was run: (§2)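 NCI five-dose screen at 0.01-100 µM, diluted from DMSO stocks in buffered saline (final DMSO <1%). Cells at 6×10^4 cells/ml in RPMI 1640 with 10% FBS, in duplicate wells, at 37 °C under 5% CO2 for 48 h. Cells diluted tenfold in saline and Coulter-counted. GI50, TGI and LC50 taken from log concentration-growth inhibition curves.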

[3] = Growth inhibition of human UACC257 cells after 48 hrs by coulter counting analysis; assay type: functional; conditions: UACC-257, 48 h
How it was run: (§3)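 NCI five-dose screen, 0.01-100 µM, from DMSO stocks diluted in buffer saline (final DMSO <1%). Cells grown in RPMI 1640 + 10% FBS, seeded at 6×10^4 cells/ml, in duplicate wells. Exposure 48 h at 37 °C, 5% CO2. Cells diluted 10-fold in saline and counted by Coulter counter. GI50 derived from log concentration–percent growth inhibition curves. Controls carried matching PBS/saline/DMSO.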

[4] = Growth inhibition of human HOP92 cells after 48 hrs by coulter counting analysis; assay type: functional; conditions: HOP-92, 48 h; how it was run: as §2
[5] = test system: HCT-116; assay: Growth inhibition of human HCT116 cells after 48 hrs by coulter counting analysis; assay type: functional; conditions: HCT-116, 48 h; how it was run: as §2
[6] = test system: SN12C; assay: Growth inhibition of human SN12C cells after 48 hrs by coulter counting analysis; assay type: functional
How it was run: (§4)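 Five-dose NCI-60 follow-up, 0.01–100 µM, made from DMSO stock in buffered saline (final DMSO <1%), in duplicate wells. Cells in RPMI 1640 with 10% FBS at 6×10^4 cells/ml, 37 °C, 5% CO2, 48 h. Cells diluted tenfold in saline, Coulter-counted and corrected for dilution. GI50, TGI and LC50 taken from log concentration–percent growth curves.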

[7] = test system: MCF7; assay: Growth inhibition of human MCF7 cells after 48 hrs by coulter counting analysis; assay type: functional; conditions: MCF7, 48 h; how it was run: as §2
[8] = test system: 786-0; assay: Growth inhibition of human 786-0 cells after 48 hrs by coulter counting analysis; assay type: functional; conditions: 786-0, 48 h; how it was run: as §2
[9] = test system: SK-MEL-2; assay: Growth inhibition of human SK-MEL-2 cells after 48 hrs by coulter counting analysis; assay type: functional; conditions: SK-MEL-2, 48 h; how it was run: as §4
[10] = test system: KM12; assay: Growth inhibition of human KM12 cells after 48 hrs by coulter counting analysis; assay type: functional; conditions: KM12, 48 h; how it was run: as §2
[11] = test system: M14; assay: Growth inhibition of human M14 cells after 48 hrs by coulter counting analysis; assay type: functional; conditions: M14, 48 h; how it was run: as §2
[12] = test system: ACHN; assay: Growth inhibition of human ACHN cells after 48 hrs by coulter counting analysis; assay type: functional; how it was run: as §2
[13] = test system: CCRF-CEM; assay: Growth inhibition of human CCRF-CEM cells after 48 hrs by coulter counting analysis; assay type: functional; how it was run: as §2
[14] = Growth inhibition of human BT549 cells after 48 hrs by coulter counting analysis; assay type: functional; conditions: BT-549, 48 h; how it was run: as §2
[15] = test system: NCI-H322M; assay: Growth inhibition of human NCI-H322M cells after 48 hrs by coulter counting analysis; assay type: functional; how it was run: as §4
[16] = Growth inhibition of human MOLT4 cells after 48 hrs by coulter counting analysis; assay type: functional; conditions: MOLT-4, 48 h; how it was run: as §4
[17] = test system: SK-OV-3; assay: Growth inhibition of human SKOV3 cells after 48 hrs by coulter counting analysis; assay type: functional; conditions: SK-OV-3, 48 h; how it was run: as §4
[18] = Growth inhibition of human HCT15 cells after 48 hrs by coulter counting analysis; assay type: functional; conditions: HCT-15, 48 h; how it was run: as §2
[19] = target: Cyclin-dependent kinase 2/cyclin E1 (Homo sapiens) (UniProt P24864+P24941); assay: Inhibition of CDK2/Cyclin E1 (unknown origin) at 20 uM after 30 mins by scintillation counting analysis relative to control; assay type: protein-complex assay; how it was run: as §1
[20] = Growth inhibition of human OVCAR5 cells after 48 hrs by coulter counting analysis; assay type: functional; conditions: OVCAR-5, 48 h; how it was run: as §4
[21] = test system: SF-268; assay: Growth inhibition of human SF268 cells after 48 hrs by coulter counting analysis; assay type: functional; conditions: SF-268, 48 h; how it was run: as §4
[22] = Growth inhibition of human SF539 cells after 48 hrs by coulter counting analysis; assay type: functional; conditions: SF-539, 48 h; how it was run: as §4
[23] = Growth inhibition of human NCI-ADR-RES cells after 48 hrs by coulter counting analysis; assay type: functional; how it was run: as §4
[24] = test system: RPMI-8226; assay: Growth inhibition of human RPMI8226 cells after 48 hrs by coulter counting analysis; assay type: functional; conditions: RPMI-8226, 48 h; how it was run: as §4
[25] = test system: COLO 205; assay: Growth inhibition of human COLO205 cells after 48 hrs by coulter counting analysis; assay type: functional; conditions: COLO 205, 48 h; how it was run: as §2
[26] = test system: NCI-H23; assay: Growth inhibition of human NCI-H23 cells after 48 hrs by coulter counting analysis; assay type: functional; conditions: NCI-H23, 48 h; how it was run: as §4
[27] = Growth inhibition of human EKVX cells after 48 hrs by coulter counting analysis; assay type: functional; how it was run: as §2
[28] = test system: NCI-H522; assay: Growth inhibition of human NCI-H522 cells after 48 hrs by coulter counting analysis; assay type: functional; conditions: NCI-H522, 48 h; how it was run: as §4
[29] = test system: A498; assay: Growth inhibition of human A498 cells after 48 hrs by coulter counting analysis; assay type: functional; conditions: A498, 48 h; how it was run: as §2
[30] = test system: DU-145; assay: Growth inhibition of human DU145 cells after 48 hrs by coulter counting analysis; assay type: functional; conditions: DU-145, 48 h; how it was run: as §2
[31] = Growth inhibition of human UACC62 cells after 48 hrs by coulter counting analysis; assay type: functional; conditions: UACC-62, 48 h; how it was run: as §3
[32] = test system: SW-620; assay: Growth inhibition of human SW620 cells after 48 hrs by coulter counting analysis; assay type: functional; conditions: SW-620, 48 h; how it was run: as §4
[33] = Growth inhibition of human SF295 cells after 48 hrs by coulter counting analysis; assay type: functional; conditions: SF-295, 48 h; how it was run: as §4
[34] = test system: HT-29; assay: Growth inhibition of human HT-29 cells after 48 hrs by coulter counting analysis; assay type: functional; conditions: HT-29, 48 h; how it was run: as §2
[35] = test system: PC-3; assay: Growth inhibition of human PC3 cells after 48 hrs by coulter counting analysis; assay type: functional; conditions: PC-3, 48 h; how it was run: as §4
[36] = Growth inhibition of human LOXIMVI cells after 48 hrs by coulter counting analysis; assay type: functional; conditions: LOX IMVI; how it was run: as §2
[37] = test system: U-251; assay: Growth inhibition of human U251 cells after 48 hrs by coulter counting analysis; assay type: functional; conditions: U-251, 48 h; how it was run: as §3
[38] = Growth inhibition of human UO31 cells after 48 hrs by coulter counting analysis; assay type: functional; conditions: UO-31, 48 h; how it was run: as §3
[39] = Growth inhibition of human OVCAR3 cells after 48 hrs by coulter counting analysis; assay type: functional; conditions: OVCAR-3, 48 h; how it was run: as §4
[40] = test system: Malme-3M; assay: Growth inhibition of human MALME-3M cells after 48 hrs by coulter counting analysis; assay type: functional; how it was run: as §2

Chain of Glycogen synthase kinase-3 beta (Homo sapiens) (P49841 whole entry, looked up): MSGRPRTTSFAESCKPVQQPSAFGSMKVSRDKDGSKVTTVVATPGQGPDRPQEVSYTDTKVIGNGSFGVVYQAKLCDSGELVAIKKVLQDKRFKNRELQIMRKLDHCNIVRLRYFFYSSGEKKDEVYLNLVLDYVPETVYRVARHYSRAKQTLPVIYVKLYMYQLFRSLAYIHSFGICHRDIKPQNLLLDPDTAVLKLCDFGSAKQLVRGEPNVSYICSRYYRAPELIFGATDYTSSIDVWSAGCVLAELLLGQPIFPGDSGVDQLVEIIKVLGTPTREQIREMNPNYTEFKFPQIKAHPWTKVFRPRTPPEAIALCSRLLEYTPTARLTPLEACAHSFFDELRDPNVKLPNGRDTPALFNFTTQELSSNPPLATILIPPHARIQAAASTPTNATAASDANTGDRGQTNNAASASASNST

## C=CCc1c2c(c(OC)c3ccoc13)C(=O)/C(=C/c1ccccc1OC)O2
[1]
  inhibition: 56%
[2]
  GI50: 3.15 µM
[3]
  GI50: 6.41 µM
[4]
  GI50: 2.07 µM
[5]
  GI50: 3.29 µM
[6]
  GI50: 4.85 µM
[7]
  GI50: 2.92 µM
[8]
  GI50: 6.29 µM
[9]
  GI50: 6.06 µM
[10]
  GI50: 3.49 µM
[11]
  GI50: 8.19 µM
[12]
  GI50: 4.32 µM
[13]
  GI50: 3.44 µM
[14]
  GI50: 4.44 µM
[15]
  GI50: 5.93 µM
[16]
  GI50: 3.52 µM
[17]
  GI50: 5.45 µM
[18]
  GI50: 3.6 µM
[19]
  inhibition: 0%
[20]
  GI50: 3.57 µM
[21]
  GI50: 3.73 µM
[22]
  GI50: 5.45 µM
[23]
  GI50: 2.82 µM
[24]
  GI50: 3.51 µM
[25]
  GI50: 7.64 µM
[26]
  GI50: 2.88 µM
[27]
  GI50: 4.41 µM
[28]
  GI50: 3.16 µM
[29]
  GI50: 5.81 µM
[30]
  GI50: 3.19 µM
[31]
  GI50: 4.14 µM
[32]
  GI50: 4.24 µM
[33]
  GI50: 3.67 µM
[34]
  GI50: 3.98 µM
[35]
  GI50: 5.25 µM
[36]
  GI50: 3.13 µM
[37]
  GI50: 3.53 µM
[38]
  GI50: 4.98 µM
[39]
  GI50: 3.28 µM
[40]
  GI50: 19.8 µM
